Measured values published in ChEMBL document CHEMBL4257579, “Analogs of penfluridol as chemotherapeutic agents with reduced central nervous system activity” (Bioorg Med Chem Lett, 2018).

Key:
[1] = biological target: T1, Sodium-dependent dopamine transporter (Homo sapiens, UniProt Q01959); test: Displacement of [3H]WIN35428 from human DAT expressed in HEK cells by radioligand binding assay relative to control; assay type: cell-based
[2] = biological target: Sodium-dependent serotonin transporter (Homo sapiens, UniProt P31645); test: Displacement of [3H]Citalopram from human SERT expressed in HEK cells by radioligand binding assay relative to control; assay type: cell-based
[3] = test system: Lewis lung carcinoma cell line; test: Cytotoxicity against mouse LLC cells harboring […] assessed as reduction in cell viability after 72 hrs by MTT assay; assay type: functional, cell-based
How it was run: (§1)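 Cells exposed to compounds; viability read at 24, 48 and 72 h. Every experiment run in triplicate.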

[4] = biological target: T2, Delta-type opioid receptor (Homo sapiens, UniProt P41143); test: Displacement of [3H]DADLE from human DOR expressed in HEK cells by radioligand binding assay relative to control; assay type: cell-based; set-up: concentration or dose not given beside the values; conditions: concentration not given here
T2 sequence (P41143 whole entry): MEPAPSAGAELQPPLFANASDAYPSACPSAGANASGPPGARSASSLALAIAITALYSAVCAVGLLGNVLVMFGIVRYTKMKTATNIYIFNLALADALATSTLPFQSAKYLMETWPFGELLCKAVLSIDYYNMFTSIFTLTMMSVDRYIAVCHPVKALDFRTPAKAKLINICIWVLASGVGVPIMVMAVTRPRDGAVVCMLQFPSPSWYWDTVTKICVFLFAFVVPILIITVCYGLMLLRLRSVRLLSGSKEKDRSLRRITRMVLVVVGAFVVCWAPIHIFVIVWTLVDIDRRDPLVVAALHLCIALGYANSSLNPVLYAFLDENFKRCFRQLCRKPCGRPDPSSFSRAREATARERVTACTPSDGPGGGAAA

[5] = biological target: T3, Histamine H2 receptor (Homo sapiens, UniProt P25021); test: Displacement of [3H]Cimetidine from human H2 receptor expressed in HEK cells by radioligand binding assay relative to control; assay type: cell-based; set-up: concentration or dose not given beside the values; conditions: concentration not given here
T3 sequence (P25021 whole entry): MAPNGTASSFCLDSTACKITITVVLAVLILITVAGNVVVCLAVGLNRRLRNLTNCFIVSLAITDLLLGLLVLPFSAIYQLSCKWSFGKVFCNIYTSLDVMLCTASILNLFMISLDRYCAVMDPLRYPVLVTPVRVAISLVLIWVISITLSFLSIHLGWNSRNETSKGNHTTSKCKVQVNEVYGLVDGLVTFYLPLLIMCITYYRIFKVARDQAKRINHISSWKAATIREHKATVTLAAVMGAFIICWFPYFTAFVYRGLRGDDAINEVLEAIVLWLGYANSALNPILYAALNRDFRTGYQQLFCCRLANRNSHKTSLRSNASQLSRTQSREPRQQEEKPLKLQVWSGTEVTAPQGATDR

[6] = biological target: T4, Mu-type opioid receptor (Homo sapiens, UniProt P35372); test: Displacement of [3H]DAMGO from human MOR expressed in HEK cells by radioligand binding assay relative to control; assay type: cell-based; set-up: concentration or dose not given beside the values; conditions: concentration not given here
T4 sequence (P35372 whole entry): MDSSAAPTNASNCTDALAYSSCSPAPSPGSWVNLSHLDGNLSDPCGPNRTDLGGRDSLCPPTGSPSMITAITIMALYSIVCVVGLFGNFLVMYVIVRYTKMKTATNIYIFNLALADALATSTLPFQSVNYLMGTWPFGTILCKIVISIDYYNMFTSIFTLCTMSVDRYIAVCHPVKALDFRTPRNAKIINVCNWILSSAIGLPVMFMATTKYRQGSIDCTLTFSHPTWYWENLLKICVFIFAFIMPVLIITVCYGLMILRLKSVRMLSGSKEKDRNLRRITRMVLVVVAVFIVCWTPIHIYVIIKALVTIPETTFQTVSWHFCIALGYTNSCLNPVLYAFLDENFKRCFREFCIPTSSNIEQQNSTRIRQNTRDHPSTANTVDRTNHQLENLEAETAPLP

[7] = biological target: D(2) dopamine receptor (Homo sapiens, UniProt P14416); test: Displacement of [3H]N-methylspiperone from human dopamine D2 receptor expressed in stable fibroblast cells by radioligand binding assay; assay type: cell-based
[8] = biological target: T5, 5-hydroxytryptamine receptor 2A (Homo sapiens, UniProt P28223); test: Displacement of [3H]Ketanserin from 5-HT2A receptor (unknown origin) by radioligand binding assay relative to control; set-up: concentration or dose not given beside the values; conditions: concentration not given here
T5 sequence (P28223 whole entry): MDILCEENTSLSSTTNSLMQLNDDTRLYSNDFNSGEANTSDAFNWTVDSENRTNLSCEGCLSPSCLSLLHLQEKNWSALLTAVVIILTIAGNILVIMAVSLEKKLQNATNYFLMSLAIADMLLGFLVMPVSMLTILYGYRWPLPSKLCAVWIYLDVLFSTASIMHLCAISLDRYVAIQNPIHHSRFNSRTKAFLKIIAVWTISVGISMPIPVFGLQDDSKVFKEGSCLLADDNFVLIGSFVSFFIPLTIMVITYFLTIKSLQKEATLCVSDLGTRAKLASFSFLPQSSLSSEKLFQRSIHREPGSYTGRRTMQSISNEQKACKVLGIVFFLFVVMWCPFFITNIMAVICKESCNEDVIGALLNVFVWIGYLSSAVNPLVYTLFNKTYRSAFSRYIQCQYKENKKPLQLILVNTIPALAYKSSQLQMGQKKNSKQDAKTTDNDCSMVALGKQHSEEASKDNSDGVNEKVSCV

[9] = biological target: 5-hydroxytryptamine receptor 5A (Homo sapiens, UniProt P47898); test: Displacement of [3H]LSD from human 5-HT5A receptor expressed in Flp-In CHO cells by radioligand binding assay relative to control; assay type: cell-based; set-up: concentration or dose not given beside the values; conditions: concentration not given here
Chain of 5-hydroxytryptamine receptor 5A (P47898 whole entry): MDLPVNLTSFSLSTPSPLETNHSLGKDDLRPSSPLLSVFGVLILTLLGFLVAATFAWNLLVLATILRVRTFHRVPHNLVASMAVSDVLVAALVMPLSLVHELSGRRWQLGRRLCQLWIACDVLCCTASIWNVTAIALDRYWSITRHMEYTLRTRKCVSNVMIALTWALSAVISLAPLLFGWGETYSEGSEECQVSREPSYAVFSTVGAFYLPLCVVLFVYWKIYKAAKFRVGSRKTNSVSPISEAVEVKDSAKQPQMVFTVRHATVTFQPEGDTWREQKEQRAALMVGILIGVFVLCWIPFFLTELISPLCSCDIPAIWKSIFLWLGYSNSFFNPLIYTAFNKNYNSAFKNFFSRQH

[10] = biological target: 5-hydroxytryptamine receptor 2B (Homo sapiens, UniProt P41595); test: Displacement of [3H]LSD from human 5-HT2B receptor expressed in HEK cells by radioligand binding assay; assay type: cell-based; conditions: read-out: Ki
[11] = biological target: 5-hydroxytryptamine receptor 7 (Homo sapiens, UniProt P34969); test: Displacement of [3H]LSD from human 5-HT7A receptor expressed in HEK cells by radioligand binding assay relative to control; assay type: cell-based
Chain of 5-hydroxytryptamine receptor 7 (P34969 whole entry): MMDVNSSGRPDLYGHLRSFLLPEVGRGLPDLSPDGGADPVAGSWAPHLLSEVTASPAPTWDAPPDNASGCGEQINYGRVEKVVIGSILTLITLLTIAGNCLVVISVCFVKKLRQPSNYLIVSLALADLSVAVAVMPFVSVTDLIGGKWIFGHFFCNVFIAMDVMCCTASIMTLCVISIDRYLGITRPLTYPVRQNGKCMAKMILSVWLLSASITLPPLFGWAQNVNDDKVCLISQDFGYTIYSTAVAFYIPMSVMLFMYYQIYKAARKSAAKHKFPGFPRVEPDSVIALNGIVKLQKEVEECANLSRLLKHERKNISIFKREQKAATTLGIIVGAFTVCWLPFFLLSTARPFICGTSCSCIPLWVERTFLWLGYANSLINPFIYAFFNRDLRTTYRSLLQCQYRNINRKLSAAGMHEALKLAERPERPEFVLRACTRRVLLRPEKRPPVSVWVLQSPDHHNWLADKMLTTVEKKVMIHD

[12] = test system: NIH3T3; test: Cytotoxicity against mouse NIH/3T3 cells assessed as reduction in cell viability after 24 hrs by MTT assay; assay type: cell-based; conditions: NIH3T3, 24 h; how it was run: as §1
[13] = biological target: T6, 5-hydroxytryptamine receptor 1A (Homo sapiens, UniProt P08908); test: Displacement of [3H]-Way100635 from human 5HT1A receptor expressed in stable CHO cell membranes by radioligand binding assay
T6 sequence (P08908 whole entry): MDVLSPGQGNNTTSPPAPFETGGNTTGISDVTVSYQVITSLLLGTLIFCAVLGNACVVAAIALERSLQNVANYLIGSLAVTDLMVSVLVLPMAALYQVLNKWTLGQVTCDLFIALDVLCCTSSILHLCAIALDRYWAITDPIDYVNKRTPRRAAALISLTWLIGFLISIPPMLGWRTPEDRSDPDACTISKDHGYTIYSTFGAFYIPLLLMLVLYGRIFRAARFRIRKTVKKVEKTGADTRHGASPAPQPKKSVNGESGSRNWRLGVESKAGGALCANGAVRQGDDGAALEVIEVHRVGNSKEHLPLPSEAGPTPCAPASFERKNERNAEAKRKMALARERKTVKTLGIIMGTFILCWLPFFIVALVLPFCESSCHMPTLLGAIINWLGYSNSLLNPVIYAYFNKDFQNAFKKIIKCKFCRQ

[14] = biological target: T4, Mu-type opioid receptor; test: Displacement of [3H]DAMGO from human MOR expressed in HEK cells by radioligand binding assay; assay type: cell-based
[15] = biological target: T5, 5-hydroxytryptamine receptor 2A; test: Displacement of [3H]Ketanserin from 5-HT2A receptor (unknown origin) by radioligand binding assay
[16] = test system: Lewis lung carcinoma cell line; test: Cytotoxicity against mouse LLC cells harboring […] assessed as reduction in cell viability after 48 hrs by MTT assay; assay type: functional, cell-based; how it was run: as §1
[17] = biological target: T1, Sodium-dependent dopamine transporter; test: Displacement of [3H]WIN35428 from human DAT expressed in HEK cells by radioligand binding assay; assay type: cell-based
[18] = biological target: D(3) dopamine receptor (Homo sapiens, UniProt P35462); test: Displacement of [3H]N-methylspiperone from human dopamine D3 receptor expressed in HEK293T cells by radioligand binding assay relative to control; assay type: cell-based; set-up: concentration or dose not given beside the values; conditions: concentration not given here
Chain of D(3) dopamine receptor (P35462 whole entry): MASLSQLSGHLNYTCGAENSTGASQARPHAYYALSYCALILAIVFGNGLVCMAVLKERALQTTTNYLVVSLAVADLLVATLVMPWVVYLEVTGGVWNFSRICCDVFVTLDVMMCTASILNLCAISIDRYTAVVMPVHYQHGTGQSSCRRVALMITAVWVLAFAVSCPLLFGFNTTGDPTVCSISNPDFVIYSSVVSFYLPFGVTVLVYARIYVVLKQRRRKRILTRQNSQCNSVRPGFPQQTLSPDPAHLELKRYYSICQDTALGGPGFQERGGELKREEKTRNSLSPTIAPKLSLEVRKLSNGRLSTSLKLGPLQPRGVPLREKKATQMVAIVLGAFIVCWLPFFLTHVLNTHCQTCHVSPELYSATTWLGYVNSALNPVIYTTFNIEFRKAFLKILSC

[19] = biological target: T2, Delta-type opioid receptor; test: Displacement of [3H]DADLE from human DOR expressed in HEK cells by radioligand binding assay; assay type: cell-based; conditions: read-out: Ki
[20] = biological target: D(1B) dopamine receptor (Homo sapiens, UniProt P21918); test: Displacement of [3H]SCH23390 from human dopamine D5 receptor expressed in HEK293T cells by radioligand binding assay; assay type: cell-based
[21] = biological target: T3, Histamine H2 receptor; test: Displacement of [3H]Cimetidine from human H2 receptor expressed in HEK cells by radioligand binding assay; assay type: cell-based; conditions: read-out: Ki
[22] = biological target: 5-hydroxytryptamine receptor 6 (Homo sapiens, UniProt P50406); test: Displacement of [3H]LSD from human 5-HT6 receptor expressed in HEK cells by radioligand binding assay relative to control; assay type: cell-based; set-up: concentration or dose not given beside the values; conditions: concentration not given here
Chain of 5-hydroxytryptamine receptor 6 (P50406 whole entry): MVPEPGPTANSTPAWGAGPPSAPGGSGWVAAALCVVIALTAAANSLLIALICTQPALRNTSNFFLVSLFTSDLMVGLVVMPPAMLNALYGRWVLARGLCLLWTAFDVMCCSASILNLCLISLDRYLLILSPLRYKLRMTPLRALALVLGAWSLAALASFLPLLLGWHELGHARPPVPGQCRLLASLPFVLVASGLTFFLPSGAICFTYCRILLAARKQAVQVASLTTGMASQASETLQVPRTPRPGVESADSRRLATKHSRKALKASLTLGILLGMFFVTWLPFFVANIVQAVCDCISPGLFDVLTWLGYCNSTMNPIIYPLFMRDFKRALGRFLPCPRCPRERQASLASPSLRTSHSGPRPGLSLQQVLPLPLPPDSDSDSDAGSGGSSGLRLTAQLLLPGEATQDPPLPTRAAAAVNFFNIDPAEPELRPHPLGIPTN

[23] = biological target: T7, 5-hydroxytryptamine receptor 2C (Homo sapiens, UniProt P28335); test: Displacement of [3H]Mesulergine from human 5-HT2C receptor expressed in HEK293FlpIN cells by radioligand binding assay; assay type: cell-based
T7 sequence (P28335 whole entry): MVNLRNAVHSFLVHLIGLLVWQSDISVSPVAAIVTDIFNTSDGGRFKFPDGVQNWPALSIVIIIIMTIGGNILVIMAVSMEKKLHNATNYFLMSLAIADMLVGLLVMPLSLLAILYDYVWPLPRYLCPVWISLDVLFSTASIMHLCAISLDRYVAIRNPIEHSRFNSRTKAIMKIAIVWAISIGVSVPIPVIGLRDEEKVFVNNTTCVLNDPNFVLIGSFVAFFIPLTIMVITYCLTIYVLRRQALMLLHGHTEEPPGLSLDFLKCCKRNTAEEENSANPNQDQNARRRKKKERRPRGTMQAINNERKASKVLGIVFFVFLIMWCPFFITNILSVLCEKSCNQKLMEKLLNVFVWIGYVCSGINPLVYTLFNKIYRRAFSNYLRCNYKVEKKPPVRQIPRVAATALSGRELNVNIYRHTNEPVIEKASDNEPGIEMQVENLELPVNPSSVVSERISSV

[24] = biological target: T8, 5-hydroxytryptamine receptor 2C (Homo sapiens) (UniProt P28335); test: Displacement of [3H]Mesulergine from human 5-HT2C receptor expressed in HEK293FlpIN cells by radioligand binding assay relative to control; assay type: cell-based; set-up: concentration or dose not given beside the values; conditions: concentration not given here
T8 sequence (whole entry): T7 sequence (P28335 whole entry)

[25] = biological target: D(1A) dopamine receptor (Homo sapiens, UniProt P21728); test: Displacement of [3H]SCH23390 from human dopamine D1 receptor expressed in HEK293T cells by radioligand binding assay; assay type: cell-based
Chain of D(1A) dopamine receptor (P21728 whole entry): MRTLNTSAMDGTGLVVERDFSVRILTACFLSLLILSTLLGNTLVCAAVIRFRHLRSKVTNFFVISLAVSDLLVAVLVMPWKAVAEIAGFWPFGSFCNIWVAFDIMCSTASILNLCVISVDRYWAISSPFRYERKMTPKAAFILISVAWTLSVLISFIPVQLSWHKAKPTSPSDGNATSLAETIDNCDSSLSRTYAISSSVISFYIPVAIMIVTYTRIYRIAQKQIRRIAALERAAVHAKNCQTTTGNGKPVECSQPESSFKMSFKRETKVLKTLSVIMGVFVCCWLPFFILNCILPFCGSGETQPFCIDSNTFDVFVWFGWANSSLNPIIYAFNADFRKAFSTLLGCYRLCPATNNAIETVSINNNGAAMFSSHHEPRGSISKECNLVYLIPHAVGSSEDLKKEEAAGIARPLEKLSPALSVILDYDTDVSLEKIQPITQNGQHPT

[26] = test system: MDA-MB-231; test: Cytotoxicity against human MDA-MB-231 cells assessed as reduction in cell viability after 24 hrs by MTT assay; assay type: functional, cell-based; conditions: MDA-MB-231, 24 h; how it was run: as §1
[27] = biological target: T9, Sodium-dependent noradrenaline transporter (Homo sapiens, UniProt P23975); test: Displacement of [3H]Nisoxetine from human NET expressed in HEK cells by radioligand binding assay relative to control; assay type: cell-based
T9 sequence (P23975 whole entry): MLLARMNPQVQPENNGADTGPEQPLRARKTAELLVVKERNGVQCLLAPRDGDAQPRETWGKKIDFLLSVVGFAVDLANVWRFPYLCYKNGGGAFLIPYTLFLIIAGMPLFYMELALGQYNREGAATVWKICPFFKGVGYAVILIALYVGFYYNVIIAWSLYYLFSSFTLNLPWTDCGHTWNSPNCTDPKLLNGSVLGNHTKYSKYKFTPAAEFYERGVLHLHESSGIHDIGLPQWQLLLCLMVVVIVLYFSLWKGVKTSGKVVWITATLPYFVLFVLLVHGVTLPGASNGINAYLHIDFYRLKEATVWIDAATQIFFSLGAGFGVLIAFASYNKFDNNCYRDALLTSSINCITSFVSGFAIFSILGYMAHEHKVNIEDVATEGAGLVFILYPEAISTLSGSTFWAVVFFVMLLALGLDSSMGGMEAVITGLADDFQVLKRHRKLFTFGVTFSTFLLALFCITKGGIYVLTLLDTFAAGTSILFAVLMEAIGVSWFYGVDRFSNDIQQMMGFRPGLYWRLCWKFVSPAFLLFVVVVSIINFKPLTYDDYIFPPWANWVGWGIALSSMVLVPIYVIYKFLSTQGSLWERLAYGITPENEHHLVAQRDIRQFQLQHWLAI

[28] = biological target: T9, Sodium-dependent noradrenaline transporter; test: Displacement of [3H]Nisoxetine from human NET expressed in HEK cells by radioligand binding assay; assay type: cell-based

T1 sequence (Q01959 whole entry): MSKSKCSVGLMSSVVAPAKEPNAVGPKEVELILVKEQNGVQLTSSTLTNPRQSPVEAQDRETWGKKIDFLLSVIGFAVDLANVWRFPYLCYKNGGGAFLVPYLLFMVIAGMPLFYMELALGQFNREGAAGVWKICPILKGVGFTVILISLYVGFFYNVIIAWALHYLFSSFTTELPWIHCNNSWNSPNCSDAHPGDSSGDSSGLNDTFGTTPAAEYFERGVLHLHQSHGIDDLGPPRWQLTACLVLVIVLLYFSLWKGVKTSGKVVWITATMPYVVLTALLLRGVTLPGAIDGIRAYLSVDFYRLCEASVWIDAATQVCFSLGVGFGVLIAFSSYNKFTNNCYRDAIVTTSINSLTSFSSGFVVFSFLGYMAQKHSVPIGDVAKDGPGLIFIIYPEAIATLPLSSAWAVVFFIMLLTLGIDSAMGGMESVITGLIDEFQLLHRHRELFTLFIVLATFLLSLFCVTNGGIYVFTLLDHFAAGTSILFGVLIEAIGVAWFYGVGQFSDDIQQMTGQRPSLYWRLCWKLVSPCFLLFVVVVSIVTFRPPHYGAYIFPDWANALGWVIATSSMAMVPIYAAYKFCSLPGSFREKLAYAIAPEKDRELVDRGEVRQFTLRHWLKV

OC1(c2ccc(Cl)c(C(F)(F)F)c2)CCN(CCCCC(c2ccc(F)cc2)c2ccc(F)cc2)CC1
inhibition (INH) [1]: 91.6% | inhibition (INH) [2]: 92.5% | IC50 [3]: 4200 nM | inhibition [4]: 84.5% | inhibition [5]: 94% | inhibition [6]: 89% | Ki [7]: 194 nM | inhibition [8]: 96.3% | inhibition [9]: 75.8% | Ki [10]: 423 nM | inhibition (INH) [11]: 84.9% | IC50 [12]: 6500 nM | Ki [13]: 1390 nM | Ki [14]: 356 nM | Ki [15]: 1000 nM | IC50 [16]: 4100 nM | Ki [17]: 529 nM | inhibition [18]: 95.7% | Ki [19]: 1410 nM | Ki [20]: 529 nM | Ki [21]: 546 nM | inhibition [22]: 80% | Ki [23]: 1710 nM | inhibition [24]: 89% | Ki [25]: 798 nM | IC50 [26]: 5300 nM | inhibition (INH) [27]: 98.3% | Ki [28]: 77 nM
